Active and inactive are the calls of the source.
What was measured:
[1] = test system: Chlamydia trachomatis; experiment: Antibacterial activity against Chlamydia trachomatis serovar L2 at => 3.13 uM after 5 mins relative to control; format: functional
[2] = test system: Chlamydia trachomatis; experiment: Antibacterial activity against Chlamydia trachomatis serovar E at 60.0 -3.75 uM after 5 mins by MCC assay in presence of human serum albumin relative to control; format: functional, organism-based
Method in brief: (§1)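 C. trachomatis serovar EBs (5 × 10⁶ IFU/ml) diluted in 100% VFS (zinc-free for SFS), 100% SFS or 10% HSA, mixed 1:1 with five 4-fold SPG dilutions (final 60 μM/30 mM top; 50% VFS, 50% SFS, 5% HSA). After 5 or 120 min, diluted 1:40, inoculated onto McCoy monolayers. Inclusions stained with anti-LPS/FITC after 36–48 h. Inhibition versus no-drug control in the same fluid; MCC is complete inhibition.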

[3] = test system: Chlamydia trachomatis; experiment: Antibacterial activity against Chlamydia trachomatis serovar D at 60.0 - 3.75 uM after 5 mins by MCC assay in presence of human serum albumin relative to control; format: functional, organism-based; method in brief: as §1
[4] = test system: Chlamydia trachomatis; experiment: Antibacterial activity against Chlamydia trachomatis serovar L2 at 60.0 - 3.75 uM after 5 mins by MCC assay in presence of human serum albumin relative to control; format: functional, organism-based
Method in brief: (§2)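 McCoy monolayers seeded 5 × 10⁴ cells/well the day before. Five 4-fold dilutions in SPG (from 120 μM, 60 μM final) mixed 1:1 with EBs (5 × 10⁶ IFU/ml) in VFS, SFS or HSA, giving final 50% VFS, 50% SFS or 5% HSA. After exposure, mix diluted 1:40 in SPG, then inoculated. Inhibition is relative to a no-drug control in the same fluid and exposure time.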

[5] = test system: Chlamydia trachomatis; experiment: Antibacterial activity against Chlamydia trachomatis serovar L2 at 60.0 -3.75 uM after 5 mins by MCC assay in presence of simulated seminal fluid relative to control; format: functional, organism-based; method in brief: as §2
[6] = test system: Chlamydia trachomatis; experiment: Antibacterial activity against Chlamydia trachomatis serovar D at 15 uM at pH 4 after 120 mins by MCC assay in presence of sucrose- phosphate-glutamate buffer; format: functional, organism-based
Method in brief: (§3)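 Compounds and EBs were each diluted in SPG at pH 4, 5.5, 7 or 8 and mixed 1:1, so exposure pH was constant. Five 4-fold dilutions were used (top 60 μM peptide, 30 mM lipid). After 5 or 120 min, the mix was diluted 1:40 in pH 7.5 SPG and plated on McCoy cells. Inclusion counts were compared with a no-drug control at the same pH and time.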

[7] = test system: Chlamydia trachomatis; experiment: Antibacterial activity against Chlamydia trachomatis serovar D at 60.0 - 3.75 uM after 5 mins by MCC assay in presence of simulated seminal fluid relative to control; format: functional, organism-based; method in brief: as §1
[8] = test system: Chlamydia trachomatis; experiment: Antibacterial activity against Chlamydia trachomatis serovar L2 at 60.0 - 3.75 uM after 5 mins by MCC assay in presence of simulated vaginal fluid relative to control; format: functional, organism-based; method in brief: as §2
[9] = test system: Chlamydia trachomatis; experiment: Antibacterial activity against Chlamydia trachomatis serovar D at 15 uM at pH 7 after 120 mins by MCC assay in presence of sucrose- phosphate-glutamate buffer; format: functional, organism-based; method in brief: as §3
[10] = test system: Chlamydia trachomatis; experiment: Antibacterial activity against Chlamydia trachomatis serovar L2 at 3.75 uM at pH 4 after 120 mins by MCC assay in presence of sucrose-phosphate-glutamate buffer relative to control; format: functional, organism-based; method in brief: as §3
[11] = test system: Chlamydia trachomatis; experiment: Antibacterial activity against Chlamydia trachomatis serovar L2 at 50 uM after 5 mins relative to control; format: functional; conditions: serovar L2, 5 min
Method in brief: (§4)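 Serovar L2 EBs (5 × 10⁶ IFU/ml in SPG, pH 7.5) mixed 1:1 with ten 2-fold SPG dilutions (final 50 μM top peptide, 25 mM lipid), exposed 5 or 120 min, diluted 1:40, plated on McCoy cells; fixed with methanol after 36–48 h, anti-LPS/FITC stained. Triplicate wells, three fields each, three independent days; percent inhibition versus no-drug control ± SD.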

[12] = test system: Chlamydia trachomatis; experiment: Antibacterial activity against Chlamydia trachomatis serovar L2 at 50 uM after 120 mins relative to control; format: functional; conditions: serovar L2, 2 h; method in brief: as §4
[13] = test system: Chlamydia trachomatis; experiment: Antibacterial activity against Chlamydia trachomatis serovar D at 60.0 - 3.75 uM after 5 mins by MCC assay in presence of simulated vaginal fluid relative to control; format: functional, organism-based; method in brief: as §1
[14] = test system: Chlamydia trachomatis; experiment: Antibacterial activity against Chlamydia trachomatis serovar L2 at 60.0 - 3.75 uM after 120 mins by MCC assay in presence of human serum albumin relative to control; format: functional, organism-based; method in brief: as §1
[15] = test system: Chlamydia trachomatis; experiment: Antibacterial activity against Chlamydia trachomatis serovar L2 at => 3.13 uM after 120 mins relative to control; format: functional
[16] = Cytotoxicity against mouse McCoy cells after 48 hrs at =<60 uM by almar blue assay; format: cell-based
Method in brief: (§5)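 Cytotoxicity was tested by running the MCC procedure without inoculum: compound diluted in half with SPG, then diluted 1:40 onto McCoy monolayers and incubated 48 h at 37°C. Read-out by Alamar Blue, MTT and LDH kits. SPG served as negative control and Triton X-100 as positive control. Nontoxic was defined as <10% toxicity in all methods.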

[17] = test system: Chlamydia trachomatis; experiment: Antibacterial activity against Chlamydia trachomatis serovar D at 3.75 uM at pH 7 after 120 mins by MCC assay in presence of sucrose-phosphate-glutamate buffer relative to contro; format: functional, organism-based; method in brief: as §3
[18] = Cytotoxicity against mouse McCoy cells after 48 hrs at =<60 uM by MTT assay; format: cell-based; method in brief: as §5
[19] = test system: Chlamydia trachomatis; experiment: Antibacterial activity against Chlamydia trachomatis serovar L2 at 15 uM at pH 7 after 120 mins by MCC assay in presence of sucrose-phosphate-glutamate buffer relative to control; format: functional, organism-based; method in brief: as §3
[20] = test system: Chlamydia trachomatis; experiment: Antibacterial activity against Chlamydia trachomatis serovar D at 60.0 - 3.75 uM after 120 mins by MCC assay in presence of simulated seminal fluid relative to control; format: functional, organism-based; method in brief: as §1
[21] = test system: Chlamydia trachomatis; experiment: Antibacterial activity against Chlamydia trachomatis serovar L2 at 60.0 - 3.75 uM after 120 mins by MCC assay in presence of simulated vaginal fluid relative to control; format: functional, organism-based; method in brief: as §1
[22] = test system: Chlamydia trachomatis; experiment: Antibacterial activity against Chlamydia trachomatis serovar E at 60.0 - 3.75 uM after 120 mins by MCC assay in presence of simulated seminal fluid relative to control; format: functional, organism-based; method in brief: as §1
[23] = test system: Chlamydia trachomatis; experiment: Antibacterial activity against Chlamydia trachomatis serovar D at 60.0 - 3.75 uM after 120 mins by MCC assay in presence of simulated vaginal fluid relative to control; format: functional, organism-based; method in brief: as §1
[24] = test system: Chlamydia trachomatis; experiment: Antibacterial activity against Chlamydia trachomatis serovar E at 60.0 - 3.75 uM after 5 mins by MCC assay in presence of simulated vaginal fluid relative to control; format: functional, organism-based; method in brief: as §1
[25] = test system: Chlamydia trachomatis; experiment: Antibacterial activity against Chlamydia trachomatis serovar D at 15 uM at pH 7 after 120 mins by MCC assay in presence of sucrose-phosphate-glutamate buffer relative to contro; format: functional, organism-based; method in brief: as §3
[26] = test system: Chlamydia trachomatis; experiment: Antibacterial activity against Chlamydia trachomatis serovar E at 60.0 - 3.75 uM after 5 mins by MCC assay in presence of simulated seminal fluid relative to control; format: functional, organism-based; method in brief: as §1
[27] = test system: Chlamydia trachomatis; experiment: Antibacterial activity against Chlamydia trachomatis serovar E at 60.0 -3.75 uM after 120 mins by MCC assay in presence of human serum albumin relative to control; format: functional, organism-based; method in brief: as §1
[28] = test system: Chlamydia trachomatis; experiment: Antibacterial activity against Chlamydia trachomatis serovar D at 60.0 - 3.75 uM after 120 mins by MCC assay in presence of human serum albumin relative to control; format: functional, organism-based; method in brief: as §1
[29] = test system: Chlamydia trachomatis; experiment: Antibacterial activity against Chlamydia trachomatis serovar L2 at 60.0 -3.75 uM after 120 mins by MCC assay in presence of simulated seminal fluid relative to control; format: functional, organism-based; method in brief: as §2
[30] = test system: Chlamydia trachomatis; experiment: Antibacterial activity against Chlamydia trachomatis serovar D at 3.75 uM at pH 4 after 120 mins by MCC assay in presence of sucrose- phosphate-glutamate buffer; format: functional, organism-based; method in brief: as §3
[31] = test system: Chlamydia trachomatis; experiment: Antibacterial activity against Chlamydia trachomatis serovar E at 60.0 - 3.75 uM after 120 mins by MCC assay in presence of simulated vaginal fluid relative to control; format: functional, organism-based; method in brief: as §1
[32] = test system: Chlamydia trachomatis; experiment: Antibacterial activity against Chlamydia trachomatis serovar L2 at 3.75 uM at pH 7 after 120 mins by MCC assay in presence of sucrose-phosphate-glutamate buffer relative to control; format: functional, organism-based; method in brief: as §3

With H-RRWVRRVRRWVRRVVRVVRRWVRR-OH as the substance, how does the Activity [1] read?
Its Activity is greater than 56%.

And the Activity [2]?
The Activity was “inactive”.

What about the Activity [3] of the same substance?
The Activity was “inactive”.

What about the Activity [4] of the same substance?
Its Activity is “inactive”.

What about the Activity [5] of the same substance?
The Activity was “inactive”.

What about the Activity [6] of the same substance?
The Activity was “inactive”.

And the Activity [7]?
Its Activity is “inactive”.

What about the Activity [8] of the same substance?
The Activity was “inactive”.

And the Activity [9]?
The Activity was “inactive”.

And the Activity [10]?
Its Activity is “inactive”.

And the inhibition at 50 µM [11]?
Its inhibition at 50 µM is 89.3%.

And the inhibition at 50 µM [12]?
The inhibition at 50 µM was 99.9%.

What about the Activity [13] of the same substance?
Its Activity is “inactive”.

And the Activity [14]?
Its Activity is “inactive”.

What about the Activity [15] of the same substance?
Its Activity is greater than 97%.

And the Activity [16]?
Its Activity is “Non-toxic”.

And the Activity [17]?
The Activity was “inactive”.

And the Activity [18]?
The Activity was “Non-toxic”.

And the Activity [19]?
Its Activity is “inactive”.

And the Activity [20]?
Its Activity is “inactive”.

And the Activity [21]?
The Activity was “inactive”.

What about the Activity [22] of the same substance?
The Activity was “inactive”.

What about the Activity [23] of the same substance?
The Activity was “inactive”.

What about the Activity [24] of the same substance?
Its Activity is “inactive”.

What about the Activity [25] of the same substance?
The Activity was “inactive”.

And the Activity [26]?
Its Activity is “inactive”.

What about the Activity [27] of the same substance?
The Activity was “inactive”.

What about the Activity [28] of the same substance?
Its Activity is “inactive”.

What about the Activity [29] of the same substance?
The Activity was “inactive”.

What about the Activity [30] of the same substance?
Its Activity is “inactive”.

And the Activity [31]?
The Activity was “inactive”.

What about the Activity [32] of the same substance?
Its Activity is “inactive”.
